Experimental data gathered from unrelated publications.
Each line is one published result; the experiments were not run side by side.
Effect on: cell growth or viability

| SMILES | cell line | assay | setting | measurement | value |
| --- | --- | --- | --- | --- | --- |
| N#CC(C(=O)Nc1cccc(C(F)(F)F)c1)=C1Sc2nc3ccc(S(=O)(=O)N4CCCC4)cc3nc2S1 | MDA-MB-231 | MTT | 50 µM, 24 h | viability | 18.4% |
| C=CC(=O)N1CCC[C@@H](n2nc(-c3ccc(Oc4ccccc4)cc3)c3c(N)ncnc32)C1 | OCI-Ly3 | ATP luminescence | 72 h | GI50 | 19.3 µM |
| C[C@]12CC[C@H](O)CC1=CC[C@@H]1[C@@H]2CC[C@]2(C)C(c3cccnc3)=CC[C@@H]12 | CWR22Rv1 | MTT | – | GI50 | 11.5 µM |
| COc1cc2c(cc1O)CCN(Cc1cccc(O)c1)C2 | MDA-MB-231 | WST-1 | 96 h | GI50 | > 100 µM |
| CC#CC(=O)N1CC[C@@H](n2cc(-c3ccc(Oc4c(F)cccc4F)cc3)c3c(N)n[nH]c(=O)c32)C1 | OCI-Ly3 | ATP luminescence | 72 h | GI50 | 9.56 µM |
| CNC(=O)c1ccc(N2C(=S)N(c3ccc(C#N)c(C(F)(F)F)c3)C(=O)C2(C)C)cc1F | CWR22Rv1 | MTT | – | GI50 | 15.1 µM |
| COc1cc2c(cc1OS(N)(=O)=O)CCN(C(=O)c1cc(OC)c(OC)c(OC)c1)C2 | MDA-MB-231 | WST-1 | 96 h | GI50 | 1.72 µM |
| CCOC(=O)C(C(C)=O)=C1Sc2nc3ccc(S(=O)(=O)N4CCCC4)cc3nc2S1 | MDA-MB-231 | MTT | 3.125 µM, 24 h | viability | 49.2% |
| Cc1cc2c(cc1N1C(=O)c3cccc4c(CCCO)ccc(c34)C1=O)n(C)c(=O)n2C (racemic) | NCI-H526 | resazurin | – | GI50 | 6.86 µM |
| COc1cc(OC)c(CN2CCc3cc(O)c(OC)cc3C2)c(OC)c1 | MDA-MB-231 | WST-1 | 96 h | GI50 | > 100 µM |
| COc1cccc2c1C(=O)c1c(O)c3c(c(O)c1C2=O)C[C@@](O)(C(=O)CO)C[C@@H]3O[C@H]1C[C@H](N)[C@H](O)[C@H](C)O1 | LLC-PK11 | neutral red | 48 h | IC50 | < 0.55 µg/mL |
| COc1cccc2c1C(=O)c1c(O)c3c(c(O)c1C2=O)C[C@@](O)(C(=O)CO)C[C@@H]3O[C@H]1C[C@H](N)[C@H](O)[C@H](C)O1 | MDA-MB-231 | MTT | 25 µM, 24 h | viability | 16.2% |
| COc1cc(OC)c(OC)cc1CN1CCc2cc(OS(N)(=O)=O)c(OC)cc2C1 | MDA-MB-231 | WST-1 | 96 h | GI50 | 0.491 µM |
